How the values were obtained:
[1] = target: WD repeat-containing protein 5 (Homo sapiens, UniProt P61964); assay: Inhibition of 10mer-Thr-FAM probe binding to human WDR5 after 2 hrs by fluorescence polarization assay
[2] = Antiproliferative activity against human MV4-11 cells harboring MLL-AF4 fusion protein after 72 hrs by CCK8 assay; type: functional, cell-based; details: MV4-11, 72 h
[3] = Antiproliferative activity against human MV4-11 cells harboring MLL-AF4 fusion protein by CellTiter-Glo assay; type: functional, cell-based
In short: (§1)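 Proliferation assay in leukaemia cell lines with or without an MLL fusion. MV4-11 (MLL-AF4) gives an IC50 from concentration–response. K562 carries no MLL fusion protein; compounds are tested at a single 35 μM, reported as % remaining growth activity (IC50 where determined).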

[4] = Growth inhibition of human K562 cells after 7 days by MTS assay; type: functional, cell-based; details: K562, 168 h; in short: as §1

Compound	IC50 [1] [µM]	IC50 [2] [µM]	IC50 [3] [µM]	IC50 [4] [µM]
Cc1c(F)c(N)cc(C(=O)Nc2cc(-c3ccc(NC(=O)CC(C)C)cc3)ccc2N2CCN(C)CC2)c1Cl	0.105	3.9	–	–
Cc1c(F)ccc(C(=O)Nc2cc([N+](=O)[O-])ccc2N2CCN(c3ccccn3)CC2)c1Cl	> 20	–	–	–
Cc1c(F)c(N)cc(C(=O)Nc2cc(-c3ccc(NC(=O)C(C)NC(=O)OC(C)(C)C)cc3)ccc2N2CCN(C)CC2)c1Cl (centres undefined)	0.0779	4.3	–	–
CCC(CC)(NC(=O)C(C)C)C(=O)N[C@@H](CCCNC(=N)N)C(=O)NC1(C(=O)NC(c2ccc(F)cc2)c2ccc(F)cc2)CCCC1	–	–	25	37.8
Cc1c(F)c(N)cc(C(=O)Nc2cc(-c3ccc(NC(=O)CN)cc3)ccc2N2CCN(C)CC2)c1Cl	0.0625	13.2	–	–
CCCC(=O)Nc1ccc(-c2ccc(N3CCN(C)CC3)c(NC(=O)c3cc(N)c(F)c(C)c3Cl)c2)cc1	0.076	2.3	–	–
Cc1c(F)ccc(C(=O)Nc2cc([N+](=O)[O-])ccc2NCCN2CCCC2)c1Cl	> 20	–	–	–
CC(=O)Nc1cc(C(=O)Nc2cc(-c3ccncc3)ccc2N2CCN(C)CC2)c(Cl)c(C)c1F	1.36	–	–	–
Cc1c(F)c(N)cc(C(=O)Nc2cc(-c3ccc(NC(=O)C(C)C)cc3)ccc2N2CCN(C)CC2)c1Cl	0.0956	4.5	–	–
Cc1c(F)ccc(C(=O)Nc2cc([N+](=O)[O-])ccc2NCCN)c1Cl	> 20	–	–	–
Cc1c(F)c(N)cc(C(=O)Nc2cc(-c3ccc(NC(=O)CCNC(=O)OC(C)(C)C)cc3)ccc2N2CCN(C)CC2)c1Cl	0.102	4.6	–	–
Cc1c(F)c(N)cc(C(=O)Nc2cc(-c3ccc(NC(=O)C4CC4)cc3)ccc2N2CCN(C)CC2)c1Cl	0.0758	4.8	–	–

Now from value to compound, other results behind:

IC50 [1] [µM]	Compound	IC50 [2] [µM]	IC50 [3] [µM]	IC50 [4] [µM]
> 20	CN1CCN(c2ccc(-c3ccc(N)cc3)cc2NC(=O)c2cccc(N)c2)CC1	–	–	–
0.0771	Cc1c(F)c([N+](=O)[O-])cc(C(=O)Nc2cc(-c3ccncc3)ccc2N2CCN(C)CC2)c1Cl	–	–	–
> 20	COc1ccc(N2CCN(c3ccc([N+](=O)[O-])cc3NC(=O)c3ccc(F)c(C)c3Cl)CC2)cc1	–	–	–
0.0502	Cc1c(F)c(N)cc(C(=O)Nc2cc(-c3ccc(NC(=O)CCN)cc3)ccc2N2CCN(C)CC2)c1Cl	25.1	–	–
0.0925	COC(=O)c1ccc(-c2ccc(N3CCN(C)CC3)c(NC(=O)c3cc([N+](=O)[O-])c(F)c(C)c3Cl)c2)cc1	–	–	–
0.422	Cc1c(F)c(N)cc(C(=O)Nc2cc(-c3ccc(NC(=O)c4ccccc4)cc3)ccc2N2CCN(C)CC2)c1Cl	5.4	–	–
0.285	Cc1c(F)c([N+](=O)[O-])cc(C(=O)Nc2cc(-c3ccc([N+](=O)[O-])cc3)ccc2N2CCN(C)CC2)c1Cl	–	–	–
